From PubChem
In the library only some 4.1% were active in any assay of this set; here they are far more common.
MC4R barr agon: human MC4R agonism via beta-arrestin; P32245; U2OS MC4R beta-arrestin complementation, luminescence; percent of melanotan II response, DMSO zero; activation, % at 8.9 µM; actives 0.98% (n = 360,000); AID 540308;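 active = activation above a per-plate cutoff, the mean activation of sample wells on that plate plus 3 SD, cut at about 8% in these data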
MC4R antagonist: human MC4R antagonism in cAMP assay; P32245; MC4R-expressing cells, MTII-stimulated cAMP, LANCE TR-FRET; inhibition, % at 6.5 µM; actives 0.48% (n = 360,000);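 active = inhibition above its plate's cutoff, the mean of tested wells on that plate plus 3 SD, cut at about 29% in these data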
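Test system: U2OS cells stably expressing human melanocortin 4 receptor (MC4R); also added: Melanotan II challenge; compound: 6.5 µM single dose; timing: 30-min compound preincubation, 1-h Melanotan II challenge, 1-h detection, room temperature; signal: Eu-cAMP/anti-cAMP TR-FRET, emission 671 nm; repeats: one well per compound, no replicates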
ATG4B inhibitor: blocks human ATG4B protease cleavage of LC3 substrate | ATG4B cleavage of LC3-PLA2, NBD-HPC fluorescence, 1 h | actives 0.51% (n = 340,000) | inhibition, % at 8.33 µM | Q9Y4P1; in the data active = inhibition above about 40%
Target sequence (Q9Y4P1 whole entry, looked up): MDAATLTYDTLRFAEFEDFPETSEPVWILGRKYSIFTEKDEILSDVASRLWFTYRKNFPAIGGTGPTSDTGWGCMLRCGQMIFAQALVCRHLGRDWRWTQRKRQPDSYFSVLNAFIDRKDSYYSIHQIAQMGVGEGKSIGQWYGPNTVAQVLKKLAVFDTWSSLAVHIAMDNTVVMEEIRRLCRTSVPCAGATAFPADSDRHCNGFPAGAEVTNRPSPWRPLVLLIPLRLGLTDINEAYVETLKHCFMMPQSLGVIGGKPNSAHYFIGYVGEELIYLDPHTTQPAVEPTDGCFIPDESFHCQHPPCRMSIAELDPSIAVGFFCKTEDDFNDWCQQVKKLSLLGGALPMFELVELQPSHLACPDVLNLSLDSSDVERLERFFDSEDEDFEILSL
MPTP inh: inhibitors of mitochondrial permeability transition pore | actives 1.4% (n = 360,000) | inhibition, % at 10 µM | isolated mouse mitochondria, Ca2+ swelling absorbance, 30 min | AID 602449;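 active = inhibition of 50% or more, scaled per plate between neutral and stimulator controls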
SMARCA2 activ: SMARCA2 function activation, primary screen | MG213 cells, MMTV-luciferase reporter, dexamethasone, overnight | activation, % at 9.1 µM | actives 1% (n = 370,000) | AID 652017; in the data active = activation above about 7.8%
Rh123 counter: membrane potential counter-screen of mitochondrial pore inhibitors | actives 78% (n = 5,000) | inhibition, % at 10 µM | shares compounds with MPTP inh | isolated mitochondria, Rhodamine 123 fluorescence; in the data active = inhibition above about 22%
MPTP swell DR: MPTP inhibition, dose response swelling confirmation | isolated mitochondria swelling, absorbance | actives 58% (n = 780) | AID 651561 | shares compounds with MPTP inh | IC50, µM; in the data active = IC50 below about 20 µM
MPTP counter DR: active in counter-screen for permeability transition pore inhibitors; shares compounds with MPTP inh; IC50, µM; isolated mitochondria counterscreen, fluorescence read-out; AID 651564; actives 49% (n = 780); in the data active = IC50 below about 80 µM
A number is an active result; – = inactive; · = not tested or not shown.

SMILES	MC4R barr agon	MC4R antagonist	ATG4B inhibitor	MPTP inh	SMARCA2 activ	Rh123 counter	others
O=C(NCCc1c[nH]c2ccccc12)OCc1cn(-c2ccc(Cl)cc2)nn1	·	·	·	·	–	·
COc1ccc(-c2csc(NC(=O)CSc3nc(C)cs3)n2)cc1	–	–	–	–	–	·
Cc1cc(=O)[nH]c(SCC(=O)C23CC4CC(CC(C4)C2)C3)c1C#N	–	–	–	85.3	–	84.4
CC(C)c1ccc(NC2CCCN(C(=O)c3cnsn3)C2)cc1 (centres undefined)	–	–	–	–	–	·
C=CCN1[C@@H](C)[C@H](c2ccccc2)Oc2cccc(N3CCCC3)c2S1(=O)=O	·	·	·	·	–	·
O=C(NCc1cccs1)C1CCN(S(=O)(=O)c2ccc([N+](=O)[O-])cc2)CC1	·	·	·	·	–	·
Cc1cccc2cc(/C=N/NC(=O)c3ccccc3O)c(Cl)nc12	–	–	–	90.9	–	79.8
Cc1ccc(OCCC(=O)Nc2ccc(F)c(Cl)c2)cc1	–	–	–	67	–	64
S=C(Nc1ccc(Br)cc1)Nc1ccc2c(c1)OCCO2	–	–	–	80.8	–	106.2
CCN(CC)C(=O)CC[C@@H]1CC[C@]2(CCCN(Cc3cccc4ccccc34)C2)O1	·	·	·	·	–	·
CC(C)N1CC2(CC(c3ccc(Cl)cc3Cl)=NO2)CN1C(=O)c1ccc(C(C)(C)C)cc1 (centres undefined)	–	–	·	51.5	–	–	MPTP swell DR=8.84;MPTP counter DR=29.1
CCN(C(=O)C1CCN(c2ncccn2)CC1)c1ccccc1	·	·	·	·	–	·
Nc1nc(Cl)cc(N2CCC(c3cc(-c4ccc(Cl)cc4Cl)n[nH]3)CC2)n1	–	–	–	64.5	–	63.0
O=C(COc1ccccc1/C=C1\SC(=S)NC1=O)Nc1ccc(F)cc1	–	–	–	61.0	–	77.6
O=C(CC1C=CCC1)OCCN1CCN(C2CN(Cc3cn(Cc4ccccc4Cl)nn3)S(=O)(=O)C2)CC1 (centres undefined)	·	·	·	·	–	·
O=C(Cc1ccc(Cl)cc1)Nc1ncc([N+](=O)[O-])s1	–	–	–	96.2	–	88.9
COC(=O)[C@]12CCCCC=C1N(Cc1ccc(OC)cc1)C(=O)[C@@H]2CC(=O)NCCCN1CCCC1=O	·	·	·	·	–	·
COc1ccc(N2CCN(CCCNC(=O)CCc3ccc(F)cc3)CC2)cc1	·	·	·	·	–	·
COc1ccc2c(c1)CCCN2C(=O)C1CCCN(S(=O)(=O)c2ccc(Cl)s2)C1 (centres undefined)	·	·	·	·	–	·
O=C(CCl)Nc1cn(-c2ccccc2)nc1-c1ccc(F)cc1	–	–	–	–	–	·
CC[C@H](NC(=O)[C@@H](Cc1ccccc1)NC(=O)[C@H]1O[C@@H](n2cnc3c(=O)[nH]c(N)nc32)[C@H](O)[C@@H]1O)c1ccccc1	·	·	·	·	–	·
O=C(NCc1ccco1)Nc1c(Cl)cc(Cl)cc1Cl	·	·	·	·	–	·
CCOc1ccc(-c2cnc3n2CCCCC3)cc1	–	–	–	–	–	·
CCOC(=O)c1cc(NC(=O)COc2ccc([N+](=O)[O-])cc2)cc(C(=O)OCC)c1	–	–	–	50	–	56
CC(C)n1c(-c2ccc(C(C)(C)C)cc2)n[nH]c1=S	–	–	–	68.0	–	67.0
SMILES	MC4R barr agon	MC4R antagonist	ATG4B inhibitor	MPTP inh	SMARCA2 activ	Rh123 counter	others
CCN(Cc1ccc2c(c1)OCO2)C(=O)CSc1ncnc2sccc12	–	–	–	–	–	·
CC1CCC(=C(C#N)C(=O)Nc2cccc(Cl)c2)CC1 (centres undefined)	–	–	–	86.5	–	84.4
CN(C)S(=O)(=O)Oc1ccc(C(=O)Nc2cccc(Cl)c2)cc1	–	–	–	–	–	·
Cc1nc(N2CCC(C)CC2)c2c(C)c(C(=O)Nc3ccc(C(F)(F)F)cc3)sc2n1	–	–	–	88	–	38
Cc1c(O)ccc2c(CN(C)Cc3ccccc3)cc(=O)oc12	–	–	–	84	–	62
Fc1cccc(NC(=S)NCc2ccc(Cl)cc2)c1	–	–	–	96.1	–	89.2
CCOC(=O)/C(=C\Nc1ccccc1C(F)(F)F)Sc1ncc(C(F)(F)F)cc1Cl	–	–	–	95.1	–	–	MPTP swell DR=–;MPTP counter DR=–
S=C(Nc1ccc(Br)cc1)NC1CCCC1	–	–	–	95	–	97
O=C(Cc1ccc(S(=O)(=O)N2CCOCC2)s1)Nc1cc(C(F)(F)F)cc(C(F)(F)F)c1	–	–	–	69	–	78
COC(=O)C1=C(C)N(C)C(=NCc2ccc3c(c2)OCO3)NC1c1cccc(Cl)c1 (centres undefined)	·	·	·	·	–	·
Cc1cc(C(=O)CSc2nnc(-c3ccccc3F)o2)c(C)n1Cc1cccs1	–	–	–	54	–	29
FC(F)(F)c1ccccc1C(C#Cc1ccccc1)NCc1ccc2c(c1)OCO2 (centres undefined)	·	·	·	·	–	·
Cc1ccc(Cl)cc1NC(=O)c1cc2ccccc2cc1O	8.4	–	–	99	–	74
Cc1nn(-c2ccc(Cl)cc2)c2[nH]c(CCl)cc(=O)c12	–	–	–	80.8	–	80.7
CCOC(=O)C1=CCN(S(=O)(=O)c2ccc(Br)cc2)C1c1cccc(Br)c1 (centres undefined)	·	·	·	·	–	·
O=C(CSc1nnc2c(n1)[nH]c1ccccc12)Nc1cccc(S(=O)(=O)N2CCOCC2)c1	–	–	–	52	–	35
CCOC(=O)Cc1csc(NC(=O)c2cccc([N+](=O)[O-])c2)n1	–	–	–	–	–	·
COc1cc(C(=O)c2ccc3c(c2)OCO3)cc(OC)c1OC	–	–	–	–	–	·
COc1ccc(-c2nnc(N)s2)cc1	–	–	–	–	–	·
Oc1ccc(Nc2nnc(-c3ccc(O)cc3)c3ccccc23)cc1	–	–	–	–	–	·
O=C(NC(NC1CCS(=O)(=O)C1)C(Cl)(Cl)Cl)c1ccc(Br)cc1 (centres undefined)	–	–	–	91	–	102
CC(=O)c1c(C)[nH]c(C(=O)Nc2nc(-c3ccc(-c4ccccc4)cc3)cs2)c1C	–	–	–	93.8	–	69.1
CCOc1ccc(Cc2c(Cl)nc(SC)nc2N(C)C)cc1	–	–	–	–	–	·
CCN=C1NC(c2ccc(Cl)cc2)C(C(=O)OC)=C(C)N1Cc1cccc(C(F)(F)F)c1 (centres undefined)	·	·	·	·	–	·
Cc1cccc(NC(=O)C(C)OC(=O)c2ccccc2NS(=O)(=O)c2cc(C)c(C)c([N+](=O)[O-])c2)c1 (centres undefined)	–	–	–	93	–	65
COc1ccccc1-n1cnnc1SCC(=O)c1cc(C)n(Cc2cccs2)c1C	–	–	–	–	–	·
